Assay results collected from several papers.
Target: Serine/threonine-protein kinase PAK 4 (PAK4, Homo sapiens, UniProt O96013)

Cn1cc(-c2cc(F)cc(N3CCn4c(cc5c4CCCC5)C3=O)c2CO)cc(Nc2ccc(N3CCN(C4COC4)CC3)cn2)c1=O  inhibition (enzyme activity, inhibitor; 0.1 µM): 1%
C#Cc1n[nH]c2c(-c3cn([C@@H](C)c4ccccc4)c(=O)[nH]c3=O)cc(F)cc12  inhibition (enzyme activity, inhibitor; 0.1 µM): 0.6%
Nc1ncc(-c2nc(N3CCOCC3)nc(N3CCOCC3)n2)c(C(F)F)n1  remaining binding (binding, competition with immobilised ligand; 10 µM): 58%
Cc1nn(C)cc1-c1nc2c(N3CCN(Cc4ccc(Cl)cc4)CC3)c(Cl)cnc2[nH]1  remaining binding (binding, competition with immobilised ligand; 1 µM): 100%
O=c1[nH]c2ccccc2n1C1CCN(Cc2ccc(-c3[nH]c4cc5ncnc5cc4nc3-c3ccccc3)cc2)CC1  remaining signal (cell-free assay; 0.5 µM): 102%
COc1cc(Nc2ncc(F)c(Nc3ccc4c(n3)NC(=O)C(C)(C)O4)n2)cc(OC)c1OC  inhibition (binding, competition with immobilised ligand; 10 µM): 97%
Cc1n[nH]c2ccc(-c3cncc(OC[C@@H](N)Cc4c[nH]c5ccccc45)c3)cc12  inhibition (enzyme activity, inhibitor; 1 µM): 26%
COc1ncccc1-c1cnn2ccc(N3CCN(C(=O)OC(C)C)CC3)nc12  remaining binding (binding, competition with immobilised ligand; 1 µM): 62%
N#CC1(c2ccccn2)CCN(Cc2cc(C(=O)O)c(=O)n3ccccc23)CC1  remaining binding (cell-free assay, competition with immobilised ligand; 1 µM): 100%
Cn1cc(-c2cccc(N3CCc4c(sc5c4CC(C)(C)C5)C3=O)c2CO)cc(Nc2ccncn2)c1=O  inhibition (enzyme activity, inhibitor; 1 µM): -6%
C#Cc1n[nH]c2c(-c3cn(C(C)c4ccccn4)c(=O)[nH]c3=O)cc(F)cc12 (stereo not drawn)  inhibition (enzyme activity, inhibitor; 1 µM): -6%
Cn1cncc1[C@@](O)(COc1ccc(C#N)cc1-c1ccc(OC(F)(F)F)cc1)c1ccc(C#N)cc1  remaining binding (cell-free assay, competition with immobilised ligand; 1 µM): 100%
